ChEMBL document CHEMBL1800022, “Structure-activity relationships of a series of analogues of the RFamide-related peptide 26RFa” (J Med Chem, 2011)
Active and inactive are the calls of the source. The rule behind the calls is not given here. Residues, ends and D or L forms follow the SMILES beside them. *: point of attachment. NHBn = c1ccc(CN*)cc1

Legend:
[1] = molecular target: T1, Pyroglutamylated RF-amide peptide receptor (Homo sapiens) (UniProt Q96P65); test: Agonist activity at DYKDDDDK-flagged human GPR103 receptor expressed in CHO-K1 cells co-expressing G-protein alpha16 assessed as stimulation of calcium mobilization at 10' -12 to 10^-5 M after 2 mins by fluorometric analysis; format: functional, cell-based
T1 sequence (whole entry): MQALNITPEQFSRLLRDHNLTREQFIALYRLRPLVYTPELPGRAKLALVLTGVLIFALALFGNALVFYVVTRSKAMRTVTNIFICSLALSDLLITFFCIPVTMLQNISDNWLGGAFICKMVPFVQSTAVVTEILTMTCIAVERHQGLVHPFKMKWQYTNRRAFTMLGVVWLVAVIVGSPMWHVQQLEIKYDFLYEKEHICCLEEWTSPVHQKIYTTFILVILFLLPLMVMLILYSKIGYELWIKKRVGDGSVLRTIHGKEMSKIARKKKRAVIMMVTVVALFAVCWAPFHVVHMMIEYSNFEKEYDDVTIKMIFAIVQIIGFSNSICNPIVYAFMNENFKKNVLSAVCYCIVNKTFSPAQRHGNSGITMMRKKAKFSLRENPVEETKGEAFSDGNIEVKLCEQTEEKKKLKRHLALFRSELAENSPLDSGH
Outline: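 CHO-K1 cells stably expressing Gα16 and C-terminally flag-tagged human GPR103 (Geneticin-selected), plated at 40 000 cells/well 24 h before assay. Loaded with 2 μM Fluo-4AM for 1 h, washed, then 30 min in HBSS with 2.5 mM probenecid and 5 mM HEPES. Peptides added at 10^-12 to 10^-5 M final and fluorescence read for 2 min. Triplicates; EC50 from sigmoidal variable-slope fit, at least three experiments.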

[2] = molecular target: T1, Pyroglutamylated RF-amide peptide receptor (Homo sapiens); test: Antagonist activity at DYKDDDDK-flagged human GPR103 receptor expressed in CHO-K1 cells co-expressing G-protein alpha16 assessed as inhibition of 26RFa-induced calcium mobilization after 2 mins by fluorometric analysis; format: functional, cell-based
Outline: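 Same Gα16/flag-hGPR103 CHO-K1 cells, Fluo-4AM loading and HBSS/probenecid/HEPES buffer. Triplicates; IC50 reported as mean ± SEM of at least three experiments.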

Activity [1] | inhibition [2] | Compound
inactive | inactive | N=C(N)NCCC[C@H](NC(=O)[C@H](Cc1ccccc1)NC(=O)[C@H](CO)NC(=O)[C@H](Cc1ccccc1)NC(=O)CNC(=O)CN)C(=O)NCc1ccccc1 (H-GGFSFR-NHBn)
inactive | inactive | C[C@H](NC(=O)[C@H](CCCNC(=N)N)NC(=O)[C@H](Cc1ccccc1)NC(=O)[C@H](CO)NC(=O)[C@H](Cc1ccccc1)NC(=O)CNC(=O)CN)C(N)=O (H-GGFSFRA-NH2)
inactive | inactive | N=C(N)NCCC[C@H](NC(=O)[C@H](Cc1ccccc1)NC(=O)[C@H](CO)NC(=O)[C@H](Cc1ccccc1)NC(=O)CNC(=O)CN)C(=O)N[C@@H](Cc1ccccc1)C(=O)NCc1ccccc1 (H-GGFSFRF-NHBn)
inactive | inactive | CC(C)C[C@H](NC(=O)[C@H](CCC(=O)O)NC(=O)[C@H](CCC(=O)O)NC(=O)[C@H](C)NC(=O)[C@@H](N)CC(C)C)C(=O)N[C@@H](CC(N)=O)C(=O)NCC(=O)N[C@@H](Cc1ccc(O)cc1)C(=O)N[C@@H](CO)C(N)=O (H-LAEELNGYS-NH2)

Further lines, the molecule ahead of its results:

Compound | Activity [1] | inhibition [2]
CC(C)C[C@H](NC(=O)[C@@H]1CCCN1)C(=O)NCC(=O)N[C@@H](CC(N)=O)C(=O)N[C@@H](CC(C)C)C(=O)N[C@@H](C)C(=O)N[C@@H](CCC(=O)O)C(=O)N[C@@H](CCC(=O)O)C(=O)N[C@@H](CC(C)C)C(=O)N[C@@H](CC(N)=O)C(=O)NCC(=O)N[C@@H](Cc1ccc(O)cc1)C(=O)N[C@@H](CO)C(=O)N[C@@H](CCCNC(=N)N)C(N)=O (H-PLGNLAEELNGYSR-NH2) | inactive | inactive
CC(C)C[C@H](NC(=O)[C@H](CC(N)=O)NC(=O)CNC(=O)[C@H](CC(C)C)NC(=O)[C@@H]1CCCN1C(=O)CNC(=O)[C@H](CO)NC(=O)[C@@H](N)[C@@H](C)O)C(=O)N[C@@H](C)C(=O)N[C@@H](CCC(=O)O)C(=O)N[C@@H](CCC(=O)O)C(=O)N[C@@H](CC(C)C)C(=O)N[C@@H](CC(N)=O)C(=O)NCC(=O)N[C@@H](Cc1ccc(O)cc1)C(=O)N[C@@H](CO)C(N)=O (H-TSGPLGNLAEELNGYS-NH2) | inactive | inactive
CC(C)C[C@H](NC(=O)[C@H](CC(N)=O)NC(=O)CNC(=O)[C@H](CC(C)C)NC(=O)[C@@H]1CCCN1C(=O)CNC(=O)[C@H](CO)NC(=O)[C@@H](N)[C@@H](C)O)C(=O)N[C@@H](C)C(=O)N[C@@H](CCC(=O)O)C(=O)N[C@@H](CCC(=O)O)C(=O)N[C@@H](CC(C)C)C(=O)N[C@@H](CC(N)=O)C(=O)NCC(=O)N[C@@H](Cc1ccc(O)cc1)C(=O)N[C@@H](CO)C(=O)N[C@@H](CCCNC(=N)N)C(=O)N[C@@H](CCCCN)C(N)=O (H-TSGPLGNLAEELNGYSRK-NH2) | inactive | inactive
